Source: PubChem
Rows were chosen to be rich in hits. Some 1.9% of all compounds tested hit in one or more screens of this group.
TbMetRS inhib: T. brucei MetRS inhibitors, primary screen, biochemical, luminescence; methionyl-tRNA synthetase (Trypanosoma brucei brucei); purified T. brucei MetRS, ATP depletion, Kinase-Glo luminescence; inhibition, % at 11.9 µM; 360,000 compounds, 0.4% hits; AID 624268, 2012;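 active means inhibition above a per-plate cutoff of the control wells' mean inhibition plus 3 SD, cut at about 5.5% in these data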
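Test system: purified T. brucei MetRS enzyme. Also added: ATP, methionine and E. coli bulk tRNA substrates. Compound: 11.9 µM single point. Schedule: 15 min enzyme-compound preincubation, 2 h reaction, 10 min detection, 25 °C. Signal: luciferase luminescence of residual ATP, Kinase-Glo. Evaluation: percent inhibition versus plate control medians. Controls: DMSO wells, low control.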
HGIII-sPLA2 inh: human group III sPLA2 inhibitors, primary screen, biochemical, QFRET, BODIPY PC-A2 liposome substrate; 370,000 compounds, 0.56% hits; inhibition, % at 12.2 µM; QFRET BODIPY PC-A2 liposome hydrolysis, fluorescence; Group 3 secretory phospholipase A2 (Homo sapiens), Q9NZ20;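 active means inhibition above mean plus 3 SD of compounds lying within the high and low control bounds, cut at about 19% in these data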
PLC-beta3 inh: human PLC-beta3 inhibitors, primary screen, biochemical, fluorescence. 1-phosphatidylinositol 4,5-bisphosphate phosphodiesterase beta-3 (Homo sapiens), Q01970. Purified PLC-beta3, fluorogenic substrate. inhibition, % at 12.2 µM. 370,000 compounds, 0.18% hits; in the data active means inhibition above about 11%
PLCg1 inh: PLC-gamma1 enzyme inhibitors, primary screen, biochemical, fluorescence, purified enzyme; inhibition, % at 12.2 µM; AID 720700, 2013; 1-phosphatidylinositol 4,5-bisphosphate phosphodiesterase gamma-1 (Homo sapiens), P19174; fluorogenic substrate; 370,000 compounds, 0.84% hits; in the data active means inhibition above about 9.5%
Target sequence (P19174 whole entry, looked up): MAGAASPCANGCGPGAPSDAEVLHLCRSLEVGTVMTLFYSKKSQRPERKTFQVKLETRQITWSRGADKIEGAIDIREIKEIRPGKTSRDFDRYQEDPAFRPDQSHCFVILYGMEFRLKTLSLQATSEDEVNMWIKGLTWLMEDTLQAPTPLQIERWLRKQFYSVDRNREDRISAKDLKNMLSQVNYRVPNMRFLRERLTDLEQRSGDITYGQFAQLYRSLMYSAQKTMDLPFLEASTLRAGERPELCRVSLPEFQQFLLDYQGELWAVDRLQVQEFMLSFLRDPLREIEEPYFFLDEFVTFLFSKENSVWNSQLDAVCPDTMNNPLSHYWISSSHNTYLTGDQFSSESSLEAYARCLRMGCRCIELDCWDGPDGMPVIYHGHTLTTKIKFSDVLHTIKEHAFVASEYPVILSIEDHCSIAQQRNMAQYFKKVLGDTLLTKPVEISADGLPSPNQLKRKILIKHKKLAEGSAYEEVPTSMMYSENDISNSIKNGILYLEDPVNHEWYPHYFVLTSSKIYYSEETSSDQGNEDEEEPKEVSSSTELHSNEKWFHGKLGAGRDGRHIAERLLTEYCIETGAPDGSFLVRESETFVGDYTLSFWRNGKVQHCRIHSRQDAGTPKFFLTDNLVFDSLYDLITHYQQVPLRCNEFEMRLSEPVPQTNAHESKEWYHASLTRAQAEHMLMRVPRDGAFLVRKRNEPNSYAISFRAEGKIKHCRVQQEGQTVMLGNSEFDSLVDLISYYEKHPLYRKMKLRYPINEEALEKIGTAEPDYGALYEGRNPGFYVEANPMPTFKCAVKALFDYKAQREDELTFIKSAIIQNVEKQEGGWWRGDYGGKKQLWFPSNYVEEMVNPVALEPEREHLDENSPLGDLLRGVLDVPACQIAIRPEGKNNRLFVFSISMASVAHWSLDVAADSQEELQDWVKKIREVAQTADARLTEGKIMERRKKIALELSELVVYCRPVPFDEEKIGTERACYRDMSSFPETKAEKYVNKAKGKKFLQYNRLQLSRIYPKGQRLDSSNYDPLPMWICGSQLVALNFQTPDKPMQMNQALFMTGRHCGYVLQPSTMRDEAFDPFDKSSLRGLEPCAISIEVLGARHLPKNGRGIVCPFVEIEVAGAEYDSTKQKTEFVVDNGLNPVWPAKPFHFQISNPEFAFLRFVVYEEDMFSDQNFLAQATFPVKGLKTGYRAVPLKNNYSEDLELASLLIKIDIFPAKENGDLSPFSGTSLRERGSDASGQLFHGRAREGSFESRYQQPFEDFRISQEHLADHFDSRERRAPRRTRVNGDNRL
Tb MetRS conf: T. brucei MetRS inhibitors, confirmation, biochemical, luminescence; shares compounds with TbMetRS inhib; inhibition, % at 11.9 µM; T. brucei MetRS enzyme, luminescence (ATP depletion); 1,400 compounds, 93% hits; in the data active means inhibition above about 7%
Jurkat tox: Jurkat T cell cytotoxicity, cytotoxicity control for T. brucei MetRS inhibitor project, luminescence, high throughput; shares compounds with TbMetRS inhib; Jurkat cells viability, ATP luminescence; inhibition, % at 8.3 µM; 1,400 compounds, 12% hits; AID 624413, 2012; in the data active means inhibition above about 15%
Tb MetRS inh FP: T. brucei MetRS inhibitors, orthogonal assay for T. brucei MetRS inhibitor project, biochemical, fluorescence polarization; inhibition, % at 11.9 µM; AID 651607, 2012; purified T. brucei MetRS; 1,400 compounds, 44% hits; shares compounds with TbMetRS inhib; in the data active means inhibition above about 17%
A number is an active result; - = inactive; . = not tested or not shown.

SMILES | TbMetRS inhib | HGIII-sPLA2 inh | PLC-beta3 inh | PLCg1 inh | Tb MetRS conf | Jurkat tox | Tb MetRS inh FP
NC(=O)c1ncn([C@@H]2O[C@H](C(=O)Nc3ccc(Oc4ccccc4)nc3)[C@@H](O)[C@H]2O)n1 | . | - | - | - | . | . | .
O=C(Nc1ccc(Br)cc1)c1cccc(-n2cnnn2)c1 | 6.5 | - | - | - | 13.4 | - | -
O=C(CSc1nnc2ccc(-c3ccc(Br)cc3)nn12)NCC1CCCO1 (stereo not given) | 8.0 | - | - | - | 32.8 | - | -
COC(CNC(=O)c1ccc2c(c1)nc(C)n2-c1cccc(C)c1)OC | - | - | - | - | . | . | .
COc1ccc2[nH]c(=O)c(CN(C(C)=O)C3CCCCC3)cc2c1 | 9.6 | - | - | - | 15 | - | -
CCN(CC)S(=O)(=O)c1ccc(N2CCOCC2)c(NCC(=O)Nc2ccc(F)cc2)c1 | 22.1 | - | - | - | 32.7 | - | -
CN(Cc1ccccc1)C(=O)c1ccc(NC(=O)Cc2ccc(NC(=O)C3CCN(C(=O)C4CC4)CC3)cc2)cc1 | . | - | - | - | . | . | .
CCCCc1cccc2[nH]cc(C)c12 | . | - | - | - | . | . | .
O=C(CSc1nc2ccccc2nc1N1CCCCC1)NCc1ccc(Cl)cc1Cl | . | - | - | - | . | . | .
Cc1ccc2[nH]c(=O)c(CN(Cc3ccccc3)C(=S)NCCCN(C)C)cc2c1 | 7.0 | - | - | - | 17 | 17 | -
COc1c(Cl)cc(Cl)cc1CNc1ccc(S(N)(=O)=O)cc1 | 16 | - | - | - | 25 | 17 | -
CCOC(=O)c1cccc(NC(=O)CN(C)S(=O)(=O)c2ccc(Cl)s2)c1 | . | - | - | - | . | . | .
COC(=O)NNC(=O)COc1ccc(Cl)cc1 | - | . | . | . | . | . | .
O=C(CCN1C(=O)/C(=C\c2ccccc2)SC1=S)NNC(=O)c1cccnc1 | - | - | - | - | . | . | .
COc1ccccc1CNC(=O)Cn1ccsc1=N | - | - | - | - | . | . | .
O=C(CN1CCN(Cc2ccccc2)CC1)N/N=C/c1cccs1 | - | - | - | - | . | . | .
CCOC(=O)C(/C=C(\C#N)C(=O)OCC)=C(/N)N1CCN(c2ccccc2)CC1 | 40.5 | - | - | - | 57.6 | - | 28.3
COC(=O)[C@H](Cc1ccccc1)NC(=O)[C@H]1C[C@@]2(N3CCCC3)c3ccccc3N(C(=O)OC(C)(C)C)[C@H]2N1C(=O)OC(C)(C)C | . | - | - | - | . | . | .
O=C(NCc1nc2ccccc2[nH]1)C1=C[C@@H](c2ccc(Br)cc2)C[C@@H](OCCCCO)O1 | 84.8 | - | - | - | 104.5 | - | 105.7
CN(C)/C=C(\C=N\OCc1ccc(Cl)cc1Cl)C(=O)Nc1ccc(Cl)c(Cl)c1 | 65.9 | - | - | - | 9.2 | - | -
Cc1ccc(NC(=O)c2ccc(-n3cncn3)c([N+](=O)[O-])c2)cc1F | 13 | - | - | - | 56 | - | 25
O=C(Cn1cc(C(F)(F)F)cc(Cl)c1=O)NCc1ccc(Cl)cc1Cl | - | - | - | - | . | . | .
O=C(Nc1ccc(Cl)c(Cl)c1)OCCNC(=O)c1cccc(Cl)c1 | 40 | - | - | - | 58 | - | 35
CCOC(=O)Cn1ccc(O)c(Cc2ccc(Cl)cc2Cl)c1=O | 22.6 | - | - | - | 38.1 | - | -
O=c1c2cc(Br)ccc2[nH]c(=S)n1Cc1ccccc1 | 7.7 | - | - | - | 20.2 | - | -
SMILES | TbMetRS inhib | HGIII-sPLA2 inh | PLC-beta3 inh | PLCg1 inh | Tb MetRS conf | Jurkat tox | Tb MetRS inh FP
O=C(CNc1cc(S(=O)(=O)N2CCOCC2)ccc1NCC1CCCO1)Nc1ccccc1F (stereo not given) | 11 | - | - | - | - | - | -
COc1ccc(CSc2nnc(SCc3ccccc3)s2)cc1 | . | - | - | - | . | . | .
C=CCNC(=O)N1CCN(Cc2nc3ccccc3c(=O)[nH]2)CC1 | . | - | - | - | . | . | .
O=C(NNS(=O)(=O)c1ccccc1[N+](=O)[O-])c1cc2ccccc2cc1O | 34 | - | - | - | 49 | - | 24
Cc1ccc2[nH]c(=O)c(CN(CC3CCCO3)C(=S)Nc3ccccc3)cc2c1 (stereo not given) | 6.1 | - | - | - | 48 | - | 27
COC(=O)[C@]12C[C@H](CC(=O)NCc3cccc4ccccc34)C(=O)N(Cc3ccco3)C1=C[C@H](C1CCCC1)O[C@@H]2C | . | - | - | - | . | . | .
CNC(=O)[C@@H]1CC=C[C@@H]2CCN(c3ccccc3)C(=O)[C@@H]21 | . | - | - | - | . | . | .
CCOC(=O)Cc1csc(NC(=O)COc2ccc(C)cc2)n1 | - | - | - | - | . | . | .
Cc1sc(-c2ccccn2)nc1OC(=O)c1ccc(Cl)c(Cl)c1 | 14.3 | - | - | - | - | - | -
O=c1[nH]c(Nc2ccccc2Cl)cc2ccccc12 | - | - | - | - | . | . | .
COC(=O)[C@]12C[C@H](CC(=O)NCc3ccccc3)C(=O)N(CCC3=CCCCC3)C1=C[C@H](C1CCCC1)O[C@@H]2C | . | - | - | - | . | . | .
COCC(=O)N[C@H]1C[C@@H]2O[C@@H](CO)CC[C@@H]2O[C@@H]1CCc1ccc(-c2ccccc2)cc1 | . | - | - | - | . | . | .
O=C(Cn1nnc2ccccc2c1=O)NCCc1ccc(Cl)cc1Cl | 6.5 | - | - | - | 34.4 | - | -
COCOc1cccc(CN2CCC2(C)C(=O)Nc2ccc(C)c(O)c2)c1 (stereo not given) | - | - | - | - | . | . | .
O=C(O)c1cccc(Cn2c(Cl)c(/C=N/NC(=O)c3cc4ccccc4cc3O)sc2=O)c1 | 5.7 | - | - | - | 18 | - | 34
COC(=O)[C@]12C[C@H](CC(=O)NCCCN3CCCC3=O)C(=O)N(CCC3=CCCCC3)C1=C[C@H](C(C)C)O[C@@H]2C1CC1 | . | - | - | - | . | . | .
O=C(COc1cccc(-n2cnnn2)c1)Nc1ccccc1 | 11.1 | - | - | - | 18.8 | - | 17.1
Cc1cc(OC(C)CCN2CCC(C(O)(c3ccccc3)c3ccccc3)CC2)ccc1Br (stereo not given) | . | - | - | - | . | . | .
C=CCNC(=S)NNC(=O)Cn1c(-c2ccccc2)cc(=O)n2ncnc12 | 10.1 | - | - | - | 17.0 | - | -
COc1ccc(/C=C(/C#N)c2cccnc2)cc1OC | 16 | - | - | - | 21 | - | -
CC(C)(C)c1ccc(C#C[C@@H]2C=C[C@H](O)[C@@H](COC(=O)Nc3ccccc3)O2)cc1 | . | - | - | - | . | . | .
